An excerpt weighted towards active compounds, which were near 2.4% of everything screened.
JMJD2C inh = inhibitors of GASC-1 histone demethylase, primary screen, biochemical, fluorescence, DELFIA europium; Lysine-specific demethylase 4C (Homo sapiens), Q9H3R0; GST-JMJD2C(1-420) H3K9me3 demethylation; inhibition, % at 2.35 µM; 330,000 tested, 0.069% active; AID 2099, 2009;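 active = more than half of a compound's replicate wells show inhibition beyond 50%, single wells judged on their own value; inconclusive = some, but no more than half, of replicates pass 50% inhibition; inactive = no replicate passes 50% inhibition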;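 note: signal counts dimethyl H3K9 product captured on neutravidin plate; 0% = median of DMSO wells and 100% = 0.3 times that DMSO median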
CTSL1 counter = Fasciola hepatica cathepsin L1 inhibitors, primary screen, counter-screen for PFM18AAP inhibitor project, biochemical, QFRET, fluorogenic peptide substrate. AID 1906, 2009. 300,000 tested, 0.49% active. inhibition, % at 5.96 µM. recombinant F. hepatica cathepsin L1, Z-Leu-Arg-MCA fluorescence;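 active = inhibition above the mean of all tested compounds plus 3 SD, set per screening campaign, cut at about 17% in these data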;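 note: 0% = plate median of test compound wells and 100% = 1 µM Z-Phe-Ala-diazomethylketone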
T cruzi inh = inhibitors of intracellular T. cruzi growth, primary screen, luminescence, NIH3T3 host cells; 300,000 tested, 1.4% active; T. cruzi beta-gal in NIH3T3, 90 h; AID 1885, 2009; inhibition, % (test concentration not listed);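 active = mean inhibition across valid replicates above about 55%, limit read from the data; inconclusive = mean below that limit but half or more replicates reach it; inactive = mean below it, under half of replicates reach it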;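 note: signal also drops with host cell toxicity which is not excluded here; 0% = plate median of DMSO wells and 100% = zero luminescence signal; higher percent means less beta-gal luminescence so fewer parasites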
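Test system: β-gal T. cruzi (Tulahuen C4) inside NIH/3T3 cells / Quantity: 5,000 cells/well / Measured by: luminescence from GalScreen with 0.05% NP40, read after 60 min / Medium: DMEM plus 2% FBS / Measure: parasite load inhibition, % / Reagent: Tulahuen C4 trypomastigotes, 5000/well / Schedule: co-culture of at least 90 h after 3 h attachment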
PP5 primary = PP5 phosphatase inhibitors, primary screen, biochemical, fluorescence. purified PP5c, OMFP substrate fluorescence. inhibition, % at 6.7 µM. 320,000 tested, 0.18% active. AID 1987, 2009;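 active = inhibition above the campaign's mean inhibition across all tested compounds plus 3 SD, cut at about 9.5% in these data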;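 note: 0% = DMSO only and 100% = 100 µM cantharidin control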
p-CIP stab down = p/CIP-EGFP fusion destabilizers, primary screen, fluorescence, F442A cells; 290,000 tested, 0.01% active; Q05BA5; decrease of EGFP signal, % at 10 µM; 16 h;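 active = EGFP signal decrease of at least 30% at 10 µM or well 3 SD below plate mean, unless failing retest; inactive = the rest, including hits failing retest or dose response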
Target sequence (Q05BA5 1-1403): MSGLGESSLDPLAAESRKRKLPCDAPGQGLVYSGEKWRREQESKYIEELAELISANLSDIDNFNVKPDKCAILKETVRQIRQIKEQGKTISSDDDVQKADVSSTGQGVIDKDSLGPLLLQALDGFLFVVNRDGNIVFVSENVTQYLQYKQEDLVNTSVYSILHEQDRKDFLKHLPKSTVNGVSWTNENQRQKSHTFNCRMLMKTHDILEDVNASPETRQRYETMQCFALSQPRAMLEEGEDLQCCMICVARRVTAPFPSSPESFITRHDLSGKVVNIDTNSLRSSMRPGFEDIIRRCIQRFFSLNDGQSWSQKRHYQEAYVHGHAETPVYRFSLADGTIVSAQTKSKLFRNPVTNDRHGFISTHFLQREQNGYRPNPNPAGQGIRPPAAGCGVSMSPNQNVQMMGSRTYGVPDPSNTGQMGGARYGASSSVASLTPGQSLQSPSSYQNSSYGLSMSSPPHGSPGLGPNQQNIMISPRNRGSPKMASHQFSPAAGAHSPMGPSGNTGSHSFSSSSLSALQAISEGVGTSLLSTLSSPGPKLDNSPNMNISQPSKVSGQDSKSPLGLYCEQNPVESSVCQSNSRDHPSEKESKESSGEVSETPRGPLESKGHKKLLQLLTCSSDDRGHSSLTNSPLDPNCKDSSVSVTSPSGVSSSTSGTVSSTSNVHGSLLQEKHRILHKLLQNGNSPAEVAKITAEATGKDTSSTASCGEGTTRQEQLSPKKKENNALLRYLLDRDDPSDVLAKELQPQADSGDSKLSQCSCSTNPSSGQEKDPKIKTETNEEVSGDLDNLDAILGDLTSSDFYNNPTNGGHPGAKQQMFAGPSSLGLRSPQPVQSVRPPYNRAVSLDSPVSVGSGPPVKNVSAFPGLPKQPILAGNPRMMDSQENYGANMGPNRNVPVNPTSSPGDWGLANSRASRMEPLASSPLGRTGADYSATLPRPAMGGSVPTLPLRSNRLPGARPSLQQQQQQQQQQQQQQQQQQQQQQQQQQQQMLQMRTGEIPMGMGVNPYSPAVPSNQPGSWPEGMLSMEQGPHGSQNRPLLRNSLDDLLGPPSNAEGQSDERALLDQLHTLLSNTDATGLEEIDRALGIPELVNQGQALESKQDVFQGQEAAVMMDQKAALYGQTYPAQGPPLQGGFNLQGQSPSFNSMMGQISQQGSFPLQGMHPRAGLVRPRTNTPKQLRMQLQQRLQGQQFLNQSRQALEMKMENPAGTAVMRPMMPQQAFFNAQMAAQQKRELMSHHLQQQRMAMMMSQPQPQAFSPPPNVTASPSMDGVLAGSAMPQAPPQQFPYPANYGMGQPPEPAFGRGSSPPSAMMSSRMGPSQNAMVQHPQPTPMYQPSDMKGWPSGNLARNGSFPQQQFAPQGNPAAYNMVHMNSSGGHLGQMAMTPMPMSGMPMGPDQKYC
H9c2 protect = cardioprotection against H2O2-induced cell death, primary screen, uHTS, H9c2 cells, ATPLite luminescence; H9c2 cardiomyocytes, H2O2 injury protection, 2 h; protection from H2O2 cell death, % at 20 µM; 360,000 tested, 0.63% active;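 active = compounds giving at least 50% protection of heart cells from peroxide-induced death in the single-dose screen, raw or plate-pattern-corrected value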;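 note: 0% = DMSO wells with peroxide and 100% = DMSO wells without peroxide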
An asterisk follows results filed as active; i = inactive; ? = inconclusive; . = no result given.

SMILES | JMJD2C inh | CTSL1 counter | T cruzi inh | PP5 primary | p-CIP stab down | H9c2 protect
COc1ccccc1OCC(=O)Nc1cccc(-c2nnc(-c3ccco3)o2)c1 | 3 | -1 | -23 | 4 | -6 | 64*
COCCc1ccc(OC2(C)CCN(Cc3cccn3-c3nccs3)C2)cc1 (configuration not stated) | . | . | . | . | . | 2
CCc1ccc(S(=O)(=O)/N=C2\C=C(Nc3ccc(C(=O)O)cc3)C(=O)c3ccccc32)cc1 | 3 | 79* | -8 | 11* | -22 | -16
CN(C1=C(N2CCOCC2)C(=O)c2ccccc2C1=O)c1ccccc1 | -3 | 62* | -1 | 3 | 2 | -6
CC(C)CCOC(=O)/C(=C/c1ccco1)NC(=O)/C=C/c1ccccc1 | -2 | 22* | 22 | 1 | -2 | -2
COc1ccc(CCN2C(=O)CC(N3CCN(C/C=C/c4ccccc4)CC3)C2=O)cc1OC (configuration not stated) | -6 | -1 | 10 | 1 | -11 | -2
COc1ccc(NC(=O)N2CCCCC2c2cccnc2)cc1 (configuration not stated) | -2 | 4 | 66* | 2 | 5 | 0
CN1CCc2nc3ccccc3c(C(=O)OCC(=O)N(CCC#N)c3ccccc3)c2C1 | 7 | 1 | 14 | -2 | -2 | 58*
COCCSc1ccccc1C(=O)N1CCc2ccccc21 | 9 | . | 6 | . | -8 | 5
O=C1C(NS(=O)(=O)c2cccs2)=C(N2CCOCC2)C(=O)c2ccccc21 | 0 | 1 | -15 | 2 | -5 | -15
Cc1nnc(N/N=C\c2ccc(-c3ccccc3[N+](=O)[O-])o2)n1N | 55* | -2 | -11 | -2 | -10 | -24
CCOC(=O)C1CCCN(S(=O)(=O)CCNC(=O)c2ccc3c(c2)OCO3)C1 (configuration not stated) | -3 | 0 | 1 | -2 | . | -4
COc1ccc(C(=O)N/C(=C\c2ccc(Cl)cc2)C(=O)NCC2CCCO2)cc1 (configuration not stated) | 9 | 17* | -1 | 1 | 7 | -6
CCCC1CC(C)(/C(C)=N\NC(N)=S)OC1=O (configuration not stated) | -21 | 10 | -20 | -1 | -10 | -3
Cc1nc2cc(-c3cccc(F)c3)nn2c(C)c1CCC(=O)NC(C)CCc1ccco1 (configuration not stated) | 8 | -1 | 39 | 2 | -11 | 11
Cc1cccc(NC2=C(Cl)C(=O)OC2OC(=O)c2ccco2)c1 (configuration not stated) | -7 | 16 | -28 | 3 | 7 | 10
CC(C)(C)C(=O)Nc1cccc(-c2nnc(-c3cccc(NC(=O)C(C)(C)C)c3)o2)c1 | 15 | -1 | 27 | 1 | 0 | 64*
O=C(Nc1cccc(NC(=O)c2ccc(-c3cccc(Br)c3)o2)c1)c1ccco1 | 6 | -3 | 55* | 5 | 16 | 60*
COc1ccc(NC(=O)COC(=O)c2ccc(-n3cnnn3)cc2)c([N+](=O)[O-])c1 | . | . | . | -1 | . | 2
Cc1ccc(/C=C/S(=O)(=O)NCC(=O)OCC(=O)Nc2c(F)cccc2F)cc1 | 1 | -10 | -19 | 1 | . | -6
CN1c2ccccc2N(C)C1(C)c1cccc2ccccc12 | 4 | 1 | 58* | 2 | -28 | -9
NS(=O)(=O)c1ccc(CNC(=O)Cc2ccsc2)cc1 | 2 | -2 | -8 | -1 | -6 | 0
CSc1ccc(CN2CCC(N3CCC(C(=O)NC4CC4)CC3)CC2)cc1 | . | . | . | . | . | 1
CCN(C(=O)COC(=O)c1nc(Cl)ccc1Cl)C1CCS(=O)(=O)C1 (configuration not stated) | -3 | -1 | -5 | 1 | . | 2
CCOC(=O)Nc1ccc2c(c1)N(C(=O)CCN(C)C)c1ccccc1S2 | -21 | 5 | 85* | 4 | -6 | 10
SMILES | JMJD2C inh | CTSL1 counter | T cruzi inh | PP5 primary | p-CIP stab down | H9c2 protect
CCCN1CCN(C(=O)C2CCN(S(=O)(=O)c3ccc4c(c3)NC(=O)C(C)S4)CC2)CC1 (configuration not stated) | 2 | -2 | 3 | 2 | -7 | 2
CS(=O)(=O)N1CCC(C(=O)Nc2ccccc2Br)CC1 | 4 | -2 | -2 | 1 | -3 | 1
CSc1nsc(SC)c1C(=O)N1CCN(S(=O)(=O)c2ccc(C)cc2)C1C (configuration not stated) | -6 | 5 | 4 | 1 | 3 | 37
CN1CCC(OC(=O)c2ccc(Br)cc2)CC1 | -2 | -1 | 62* | -2 | . | 0
CC1c2ccccc2SC(CCCN(C)C)c2ccccc21 (configuration not stated) | -7 | -2 | 55* | -1 | -10 | 5
O=C(NCc1ccco1)c1cnn2c(C(F)(F)F)cc(-c3cccs3)nc12 | 4 | 0 | 20 | -1 | -16 | 65*
O=C(O)CCC(=O)Nc1nnc(C(F)(F)F)s1 | 5 | -3 | . | -3 | 7 | -4
O=C(CCSc1nc2ccccc2s1)N/N=C/c1c(O)ccc2ccccc12 | -20 | 3 | 46 | 2 | -4 | 54*
CN(C)c1ccc([N+](=O)[O-])cc1C(=O)NCC(c1ccco1)N(C)C (configuration not stated) | 9 | 5 | -11 | 3 | -8 | 1
Cc1ccc(NC(=O)CN(C)C(=O)C(C)OC(=O)CNC(=O)c2ccc(Cl)c([N+](=O)[O-])c2)cc1 (configuration not stated) | 11 | 28* | -17 | 0 | . | -5
CC(C)(C)c1ccccc1OCC(=O)Nc1ccccc1C(=O)NCc1cccnc1 | 7 | 6 | 62* | 6 | -15 | 15
CCN(CC)CCSc1nc(O)c(-c2ccccc2)c(=O)n1-c1ccccc1 | -2 | 1 | -2 | -2 | 0 | 0
CNC(=O)C1(CC(C)C)C=CCN1C(C)=O (configuration not stated) | 1 | -1 | -13 | 3 | 3 | 1
Cc1ccc(Sc2ncccc2C(=O)NCC(c2ccc(F)cc2)N2CCOCC2)cc1C (configuration not stated) | 11 | 2 | -3 | 2 | . | -6
CS(=O)(=O)Nc1ccc(C2=NN(C(=O)CCCC(=O)O)C(c3cccs3)C2)cc1 (configuration not stated) | -3 | 6 | -11 | -1 | -4 | -2
O=C(/C=C/c1ccccc1)Nc1nc(-c2ccncc2)cs1 | 4 | 4 | 66* | 0 | 11 | 7
O=C(COC(=O)c1ccc([N+](=O)[O-])o1)Nc1ncc(Cl)cc1Cl | -1 | . | . | . | . | 23
O=C(NC1CC1)c1ccc2sc([C@@H]3O[C@H](CO)[C@H](O)[C@H](O)[C@H]3O)nc2c1 | . | . | . | . | . | -2
COc1cccc(CN2CCN(Cc3cc4ccccc4o3)CC2CCO)c1 (configuration not stated) | -5 | -4 | 14 | 1 | -4 | 0
Cc1ccc(-n2nc(C)c3c(C)c(CCC(=O)NCC4CCCO4)c(=O)n(C)c32)cc1 (configuration not stated) | 21 | -1 | 63* | 3 | 9 | 0
COc1cc(/C(C)=N\NC(N)=S)cc(OC)c1OC | -1 | 18* | 3 | -1 | 1 | 1

From PubChem
